In brackets after ≈: the same amount, converted by molar mass. Activity calls are given as the source filed them. The rule behind the calls is not given here.
How the values were obtained:
[1] = system: Klebsiella pneumoniae; experiment: Antibacterial activity against multidrug-resistant Klebsiella pneumoniae ATCC 700603 assessed as zone of inhibition by disc diffusion method; type: functional
[2] = system: Acinetobacter baumannii; experiment: Antibacterial activity against multidrug-resistant Acinetobacter baumannii BAA 1605 assessed as zone of inhibition by disc diffusion method; type: functional
[3] = system: Bacillus anthracis; experiment: Antibacterial activity against Bacillus anthracis Sterne 34F2 assessed as zone of inhibition by disc diffusion method; type: functional
[4] = system: Staphylococcus aureus; experiment: Antibacterial activity against methicillin-susceptible Staphylococcus aureus ATCC 25923 assessed as zone of inhibition by disc diffusion method; type: functional
[5] = system: Staphylococcus aureus; experiment: Antibacterial activity against hospital acquired methicillin-resistant Staphylococcus aureus ATCC 43300 assessed as zone of inhibition by disc diffusion method; type: functional
[6] = system: Staphylococcus aureus; experiment: Antibacterial activity against vancomycin-resistant Staphylococcus aureus HIP11714 assessed as zone of inhibition by disc diffusion method; type: functional
[7] = system: Pseudomonas aeruginosa; experiment: Antibacterial activity against Pseudomonas aeruginosa ATCC 15422 assessed as zone of inhibition by disc diffusion method; type: functional
[8] = system: Staphylococcus aureus; experiment: Bactericidal activity against methicillin-susceptible Staphylococcus aureus ATCC 25923 assessed as bacterial killing incubated for over night; type: functional
Summary of the method: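 5 μL from each well was spotted on agar and incubated overnight. MBC was taken as the lowest concentration with no visible growth.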

[9] = system: Staphylococcus aureus; experiment: Antibacterial activity against linezolid-resistant Staphylococcus aureus assessed as bacterial growth inhibition incubated for 20 hrs by broth dilution method; type: functional
Summary of the method: (§1)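 Broth microdilution: 0.5 McFarland suspension from an overnight culture, diluted 1:100 in cation-adjusted Mueller Hinton broth (CAMHB), given serial dilutions of test agent for 20 h at 37 °C. MIC is the lowest concentration with no visible growth.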

[10] = system: Staphylococcus aureus; experiment: Antibacterial activity against heterogeneous vancomycin-intermediate Staphylococcus aureus Mu3 ATCC 700698 assessed as bacterial growth inhibition incubated for 20 hrs by broth dilution method; type: functional; summary of the method: as §1
[11] = system: Staphylococcus aureus; experiment: Ratio of MBC to MIC against heterogeneous vancomycin-intermediate Staphylococcus aureus Mu3 ATCC 700698; type: functional
Summary of the method: (§2)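 For MBC, 5 μL from each well was spotted on agar and incubated overnight; MBC is the lowest concentration with no visible growth. Ratio taken as MBC over MIC.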

[12] = system: Staphylococcus aureus; experiment: Ratio of MBC to MIC against vancomycin-intermediate resistant Staphylococcus aureus Mu50 ATCC 700699; type: functional; summary of the method: as §2
[13] = system: Staphylococcus aureus; experiment: Antibacterial activity against vancomycin-resistant Staphylococcus aureus HIP11714 assessed as inhibition of bacterial growth incubated for 20 hrs by broth microdilution method; type: functional; conditions: HIP11714, 20 h; summary of the method: as §1
[14] = system: Staphylococcus aureus; experiment: Bactericidal activity against Vancomycin-resistant Staphylococcus aureus HIP11714 assessed as bacterial killing incubated for over night; type: functional; summary of the method: as §2
[15] = system: Staphylococcus aureus; experiment: Ration of MBC to MIC against Vancomycin-resistant Staphylococcus aureus HIP11714; type: functional; summary of the method: as §2
[16] = system: Staphylococcus aureus; experiment: Antibacterial activity against vancomycin-resistant Staphylococcus aureus HIP11714 assessed as inhibition of bacterial growth measured between 2 and 4 passages at 0.5 times of MIC incubated for 20 hrs by resistant development assay; type: functional, organism-based
[17] = system: Staphylococcus aureus; experiment: Antibacterial activity against heterogeneous vancomycin-intermediate Staphylococcus aureus Mu3 ATCC 700698 assessed as inhibition of bacterial growth between 2 and 4 passages at 0.5 times of MIC incubated for 20 hrs by resistant development assay; type: functional, organism-based
Summary of the method: (§3)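 Serial passage with hVISA Mu3, VISA and VRSA strains grown at 0.5× MIC of agent (± equimolar vancomycin). […] MIC was read visually at each passage.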

[18] = system: Staphylococcus aureus; experiment: Antibacterial activity against methicillin-susceptible Staphylococcus aureus ATCC 25923 in presence of glutathione; type: functional
Summary of the method: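 Broth microdilution MIC: a 0.5 McFarland suspension from overnight culture was diluted 1:100 in cation-adjusted Mueller Hinton broth supplemented with glutathione 100 μM. It was exposed to serial dilutions for 20 h at 37 °C. MIC was taken as the lowest concentration with no visible growth.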

[19] = system: Staphylococcus aureus; experiment: Antibacterial activity against methicillin-susceptible Staphylococcus aureus ATCC 25923 in presence of 0.05% v/v albumin; type: functional
[20] = system: Staphylococcus aureus; experiment: Antibacterial activity against methicillin-susceptible Staphylococcus aureus ATCC 25923 in presence of 5% v/v serum; type: functional
[21] = system: Staphylococcus aureus; experiment: Antibacterial activity against methicillin-susceptible Staphylococcus aureus ATCC 25923 in presence of 10% v/v serum; type: functional
[22] = system: MDA-MB-231; experiment: Cytotoxicity against human MDA-MB-231 cells assessed as reduction in cell viability after 72 hrs by MTT assay; type: cell-based; conditions: MDA-MB-231, 72 h
Summary of the method: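 MTT viability: MDA-MB-231 and HepG2 cells (kept in DMEM with 10% FBS) were seeded at 5000/well and allowed to adhere overnight. They were exposed to 0.001–100 μM for 72 h, then given MTT 1 mg/mL in PBS pH 7.4 for 2 h. Formazan was dissolved in DMSO and A570 read. IC50 was taken from dose-response curves.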

[23] = system: Staphylococcus aureus; experiment: Antibacterial activity against methicillin-susceptible Staphylococcus aureus ATCC 25923 assessed as delayed bacterial proliferation at 0.25 times of MIC for 10 hrs; type: functional, organism-based
[24] = system: Staphylococcus aureus; experiment: Antibacterial activity against methicillin-susceptible Staphylococcus aureus ATCC 25923 assessed as delayed bacterial proliferation at 0.5 times of MIC for 15 hrs; type: functional, organism-based
[25] = system: Staphylococcus aureus; experiment: Bacteriostatic activity against methicillin-susceptible Staphylococcus aureus ATCC 25923 assessed as reduction in glucose metabolism measured at 0.5 hr interval for 15 hrs by phenol red based microplate reader assay; type: functional, organism-based
Summary of the method: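 Glucose acidification: an OD600 1.0 suspension of S. aureus […] in HBSS was mixed with phenol red (70 μM stock) and test agent added from a 2 mM stock. Controls were DMSO vehicle and water. OD560 was read every 0.5 h for 15 h at 37 °C.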

[26] = system: Staphylococcus aureus; experiment: Bacteriostatic activity against methicillin-susceptible Staphylococcus aureus ATCC 25923 assessed as reduction in bacterial metabolism at 0.25 to 1 times of MIC incubated for 1 hr by C12-resazurin dye based fluorescence assay; type: functional, organism-based
[27] = system: Staphylococcus aureus; experiment: Disruption of membrane potential in Staphylococcus aureus after 15 to 30 mins by DiOC2(3) probe based flow cytometric anlaysis; type: functional, organism-based; conditions: time 15-30 min
Summary of the method: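 An overnight S. aureus culture was diluted 1:100 in LB, shaken 2 h at 37 °C, then diluted to a final 1:200. Cells were treated with 3–30 μM, DMSO 2% vehicle or CCCP at 37 °C with shaking. At 15 and 30 min, samples were stained 20 min with DiOC2(3). Flow cytometry used ex 488 nm, green 530/30 and red 585/42, reported as red/green ratio (mean ± SEM).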

[28] = system: Staphylococcus aureus; experiment: Induction of intracellular oxidant species generation in Staphylococcus aureus ATCC 25923 after 1 hr by colorimetric based NBT assay; type: functional, organism-based
Summary of the method: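 Cells at OD600 1.5 in HBSS mixed with 1 mg/mL aqueous NBT and agent (added from 2 mM stock) or DMSO/water, shaken for 1 h at 37 °C. Stopped with 0.1 M HCl and centrifuged; pellet formazan solubilized in DMSO/KOH/HBSS and read at OD560.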

[29] = system: Staphylococcus aureus; experiment: Antibacterial activity against heterogeneous vancomycin-intermediate Staphylococcus aureus Mu3 ATCC 700698 assessed as bacterial growth inhibition measured between 5 to 7 passages by broth dilution method; type: functional; summary of the method: as §3

CCCCCCCCSSc1ccccn1
diameter of the inhibition zone (DIZ) [1]: 0 mm | diameter of the inhibition zone (DIZ) [2]: 0 mm | diameter of the inhibition zone (DIZ) [3]: 48 mm | diameter of the inhibition zone (DIZ) [4]: 30 mm | diameter of the inhibition zone (DIZ) [5]: 38 mm | diameter of the inhibition zone (DIZ) [6]: 38 mm | diameter of the inhibition zone (DIZ) [7]: 0 mm | MBC [8]: > 50 µM | MIC [9]: 25 µM (≈ 6.39 µg/mL) | MIC [10]: 12.5 µM (≈ 3.19 µg/mL) | Ratio [11]: >4 | Ratio [12]: 8 | MIC [13]: 6.25 µM (≈ 1.6 µg/mL) | MBC [14]: > 50 µM | Ratio [15]: >8 | Activity [16]: Active | Activity [17]: Active | MIC [18]: 50 µM | MIC [19]: 12.5 µM | MIC [20]: 25 µM | MIC [21]: 25 µM | IC50 [22]: 74.9 µM | Activity [23]: Active | Activity [24]: Active | Activity [25]: Active | Activity [26]: Active | Activity [27]: Dose-dependent effect | Activity [28]: Active | MIC [29]: > 50 µM

From ChEMBL document CHEMBL4715813, “Allicin-inspired pyridyl disulfides as antimicrobial agents for multidrug-resistant Staphylococcus aureus” (Eur J Med Chem, 2018)
